Assay [1] addresses Carboxy-terminal domain RNA polymerase II polypeptide A small phosphatase 1 (Homo sapiens) (UniProt Q9GZU7). Briefly: SCP1 melting temperature change from compounds – biophysical, differential scanning fluorimetry, orthogonal assay for Scp-1 inhibitor project, confirmation (AID 540329).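 Note: 0% = Tm of DMSO wells and 100% = Tm with sodium orthovanadate.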 The settings on record: Recombinant SCP1, Sypro Orange thermal shift Tm; at 40 µM; hits give high values. In outline: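 Technique: Protein melting followed by Sypro Orange dye fluorescence | Material: Scp-1 phosphatase domain | Input: Scp-1 protein added from a 10 µM stock solution | Measure: Melting temperature shift relative to vanadate | Times: 20-95 °C thermal ramp | Doses: One dose per compound, 10 mM stock | Benchmarks: Vanadate reference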
Background: In DSF a fluorescence change marks the thermal transition of the protein.

A short description of assay [2]: HIF-2a driven luciferase blockers, single dose – luminescence, 786-0 RCC cells, confirmation (AID 651580;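 active = mean inhibition across four replicates of at least 40 percent at the single tested concentration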). The settings on record: HIF-2a luciferase reporter luminescence, overnight, at 18.8 µM, hits give high values.
Assay [3] in a line: HIF-1a luciferase reporter signal reduction – MiaPaCa-2 cells, single concentration, counter-screen for HIF-2a inhibitor project, confirmation (AID 651589;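 active = mean inhibition of the reporter signal across four replicates at the single tested dose of 50% or more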). The note with it: MiaPaCa-2 HIF-1a luciferase reporter, desferoxamine, overnight; at 18.8 µM; hits give high values. (In general: A reporter such as luciferase makes a cellular process visible.)
Assay [4] in a line: MLLE domain peptide-binding blockers, IC50 – biochemical, fluorescence polarization, FITC-PAM2 peptide, dose response (AID 602259;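 active = mean IC50 at or below a set limit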). The settings on record: GST-MLLE/FITC-PAM2 peptide binding. On the technique in general: Polarisation of emitted light reports the rotation of a fluorescent probe.
Assay [5] is described as follows: inhibition of PEG-3 promoter luciferase signal – cell-based, HeLa, luciferase reporter, single concentration, confirmation (AID 602417;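 active = at 20 µM dose, 40% or more inhibition averaged across four replicates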). The note with it: HeLa PEG-Prom luciferase reporter, luminescence, overnight; at 20 µM; hits give high values.
Assay [6] in a line: NF-kB reporter suppression in CF airway cells – cell-based, GFP fluorescence, single concentration, confirmation (AID 602472; in the data active = inhibition above about 40%;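 note: stimulus PAF is a Pseudomonas aeruginosa filtrate and not platelet activating factor; plate controls were DMSO wells with stimulus for no effect and unstimulated DMSO wells for full effect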). The settings on record: KKLEB CF airway cells, PAF-induced NF-kB-GFP fluorescence, overnight; at 5 µM; hits give high values. An outline of the steps:
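Assay system: KKLEB immortalized cystic fibrosis airway epithelial cells with NFkB-GFP reporter. Buffer or medium: medium with 2% FBS for cells, serum-free medium for stimulus. Dosing: 5 µM single dose. Times: 2 h compound pretreatment at 37 °C, overnight PAF exposure. Measured by: GFP fluorescence of NFkB reporter.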

Structures are written as SMILES. For some of these results: Potency and affinity values are given separately. Unmarked numbers belong to inactive results. The list shows a part of the results. Calls of active or inactive are those of the source.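 Rule for the calls, unless noted: active = substances whose mean melting-temperature shift, as a percentage of the reference inhibitor's shift, reaches about 5.3% (limit read from the data); inactive = the rest.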

Carboxy-terminal domain RNA polymerase II polypeptide A small phosphatase 1 (Homo sapiens), sequence (Q9GZU7 76-261 limits assumed): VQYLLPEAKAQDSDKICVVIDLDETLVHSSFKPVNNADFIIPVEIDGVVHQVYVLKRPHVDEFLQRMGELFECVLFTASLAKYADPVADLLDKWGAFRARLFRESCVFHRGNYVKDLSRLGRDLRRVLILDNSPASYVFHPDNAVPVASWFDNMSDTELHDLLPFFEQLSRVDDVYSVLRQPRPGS

Turning to `O=C(O)c1ccc(N/N=C/c2ccc3ncccc3c2)cc1`, the thermal shift relative to vanadate control in assay [1] was 4.85%. In addition, the inhibition (as a rule, how much of the control response was suppressed) in assay [2] is 66.4% (active); in assay [3], 39.2%.

`O=C(Nc1cccnc1)c1cc2cc(Br)ccc2oc1=O`: the thermal shift relative to vanadate control in assay [1] is 0.88%.

`O=C(N/N=C/c1ccco1)c1ccc(C(=O)N/N=C/c2ccco2)o1`: in assay [1], the thermal shift relative to vanadate control was -14.3%.

For `Cc1c(Cl)cnc(NC(=O)COC(=O)c2ccc(S(=O)(=O)NCc3ccco3)cc2)c1Cl`, in assay [1], the thermal shift relative to vanadate control was 10.3% (active).

For `O=S(=O)(Nc1ccccc1Cl)c1cccc2nsnc12`, the thermal shift relative to vanadate control in assay [1] was -16.9%.

Consider `COc1ccc(/C=C/C(=O)OCC(=O)NC2CCCCCC2)cc1OC`, for which the thermal shift relative to vanadate control in assay [1] is -3.16%.

As to `O=C(Nc1cc(S(=O)(=O)N2CCCCC2)ccc1Cl)C1COc2ccccc2O1` (configuration not stated), in assay [1], the thermal shift relative to vanadate control is -12%.

For `O=C(CCNC(=O)c1ccccc1)NN=Cc1ccc(Br)o1`, in assay [1], the thermal shift relative to vanadate control was -12.5%.

For `COc1ccc(NC(=O)CN(C)C(=O)/C=C/c2cn(Cc3ccccc3)nc2-c2cccnc2)cc1`, the thermal shift relative to vanadate control in assay [1] was -16.5%.

For `C[c-]1[c-](C)[c-](C)[c-](C)[c-]1C.[Fe].c1cc2nccc(N3CCCC3)[c-]2c1` (configuration not stated), the IC50 (in general, the concentration at which inhibition is half-maximal) in assay [4] is more than 66 µM.

Turning to `Cc1nnc(SCC(=O)Nc2ccc(S(=O)(=O)Nc3ccc(Cl)nn3)cc2)s1`, in assay [1], the thermal shift relative to vanadate control was 3.43%.

`Cc1ccn2c(=O)nc(SCC(=O)NCc3ccc4c(c3)OCO4)nc2c1`: the thermal shift relative to vanadate control in assay [1] is -9.63%.

With `O=C(c1ccc(CS(=O)(=O)c2ccccc2)o1)N1CCN(c2ccccc2)CC1`, the thermal shift relative to vanadate control in assay [1] was -3.55%.

Consider `COc1cccc(NC(C)=[N+](C)CCNS(=O)(=O)c2ccc(Cl)cc2)c1`, for which, in assay [1], the thermal shift relative to vanadate control was -9.24%.

Regarding `O=C1NN(c2ccccc2)C(=O)/C1=C/c1ccc(-c2cccc(C(=O)O)c2)o1`, the thermal shift relative to vanadate control in assay [1] was 14.3% (active).

`C[N+](C)(C)CCNC(=O)c1cc[n+](Cc2ccccc2)c(/C=N/O)c1`: the thermal shift relative to vanadate control in assay [1] was -22.6%.

In the case of `O=C(COC(=O)CCC(=O)c1cccs1)NCc1ccco1`, in assay [1], the thermal shift relative to vanadate control is -2.74%.

With `Cc1ccc(NC(=O)COc2ccc(/C=N\NC(=O)c3cccnc3)cc2)cc1C`, the thermal shift relative to vanadate control in assay [1] was -4.33%.

Regarding `Cc1c(CCC(=O)O)c(=O)oc2c(C)c(OCc3ccccc3Cl)ccc12`, the thermal shift relative to vanadate control in assay [1] was -3.47%. In addition, the figures for the inhibition in assay [2] and in assay [3] were 63.3% (active) and 46.2%, respectively.

In the case of `C=Cc1ccc(C(=O)N2CCCC(CCC(=O)N3CCN(c4ccccn4)CC3)C2)cc1` (configuration not stated), the thermal shift relative to vanadate control in assay [1] was -35.8%.

Consider `O=C(c1cc2c(s1)CCC2)N1CCN(c2ccccc2)CC1`, for which the thermal shift relative to vanadate control in assay [1] was -14.1%.

Take `O=C(Nc1cccc(F)c1)c1cc(-c2ccco2)nc2ccccc12`: in assay [1], the thermal shift relative to vanadate control is -0.45%.

Consider `Cc1ccc(NC(=O)c2cc(-c3ccc(C)o3)nc3ccccc23)nc1`, for which the thermal shift relative to vanadate control in assay [1] is 5.81% (active).

With `C=C1c2cccc(OC)c2O[C@H](C(=O)OCC)[C@@H]1CCCCCC`, the thermal shift relative to vanadate control in assay [1] is -6.9%.

Regarding `O=C(COc1ccc(-n2cnnn2)cc1)Nc1ccccc1Cl`, in assay [1], the thermal shift relative to vanadate control was -5.03%.

Turning to `CC(C)CN(C(=O)COC(=O)c1ccc2ccccc2c1)c1c(N)n(Cc2ccccc2)c(=O)[nH]c1=O`, the inhibition in assay [5] is 34.1%.

As to `O=C(Cn1nnc(-c2ccc3c(c2)OCO3)n1)NCc1ccco1`, the thermal shift relative to vanadate control in assay [1] was 2.67%.

As for `CC(C)CCOc1ccc(C(=O)C[N+]2(C)CCOCC2)cc1`, in assay [1], the thermal shift relative to vanadate control was -16.6%.

Consider `COc1ccc(S(=O)(=O)c2c[nH]c(=S)[nH]c2=O)cc1Cl`, for which, in assay [1], the thermal shift relative to vanadate control is 13.1% (active).

`COc1ccc(Cc2nnc(NC(=O)Cc3cccs3)s2)cc1`: the thermal shift relative to vanadate control in assay [1] was 9.39% (active).

On to `Cc1ccc(C(NC(=O)C2CCN(CCOc3ccc(Cl)cc3Cl)CC2)c2ccccn2)cc1` (configuration not stated), for which, in assay [5], the inhibition was 36.9%.

Consider `O=C(Nc1ccc(Cl)cc1)Nc1nnc(/C=C/c2ccccc2)s1`, for which, in assay [6], the inhibition was 50.8% (active).

Turning to `c1nnc2c3c4c(sc3ncn12)CCC4`, the inhibition in assay [6] was 22.1%.

The values above are taken from PubChem BioAssay.
